ChEMBL document CHEMBL1123442 (J Med Chem, 1986)
Active and inactive are the calls of the source. No cut-off for these calls is given here.

How the values were obtained:
HCT-8 = experiment: In vitro for cytotoxicity against human colon tumor cells (HCT-8) in culture; type: functional, cell-based
L1210 = experiment: In vitro for cytotoxicity against murine leukemia cells (L1210); type: functional, cell-based; details: Mus musculus
[1] = tested on: Lewis lung carcinoma cell line; experiment: Evaluated in vivo for antitumor activity against Lewis lung carcinoma; i denotes Inactive; type: functional, organism-based; details: Mus musculus
Procedure, shortened: (§1)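 Mice inoculated intravenously with 10^6 Lewis lung carcinoma cells, then drug intraperitoneally in 0.1 mL 30% v/v ethanol-water on days 5, 9 and 13. D50 (mg/kg per day for 50% ILS) taken from dose-response graph. ILS at optimal dose versus untreated tumor-bearing controls. Survivors counted at 40 days.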

[2] = tested on: Lewis lung carcinoma cell line; experiment: In vivo for antitumor activity against Lewis lung carcinoma; type: functional, Mus musculus; procedure, shortened: as §1
[3] = tested on: Lewis lung carcinoma cell line; experiment: Evaluated in vivo for antitumor activity against Lewis lung carcinoma; g denotes ILS of 50% could not be reached at any dose level; type: functional, organism-based; details: Mus musculus; procedure, shortened: as §1
P388 [4] = experiment: In vivo for antitumor activity against P388 leukemia.; type: functional, Mus musculus
Procedure, shortened: (§2)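 Mice given 10^6 P388 leukemia cells intraperitoneally, then drug intraperitoneally in 0.1 mL 30% v/v ethanol-water on days 1, 5 and 9. D50 (mg/kg per day giving 50% ILS) read from dose-response graph. ILS at optimal dose versus untreated controls. Long-term survival counted at 30 days.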

P388 [5] = experiment: In vivo for antitumor activity against P388 leukemia; type: functional, Mus musculus; procedure, shortened: as §2
poly[d(A-T)] = experiment: Binding constant relative to amsacrine (Δlog K) for DNA binding by ethidium bromide displacement; details: Bos taurus
[6] = tested on: Lewis lung carcinoma cell line; experiment: Evaluated in vivo for antitumor activity against Lewis lung carcinoma; type: functional, Mus musculus; procedure, shortened: as §1

Row | Compound | IC50 (HCT-8) [nM] | IC50 (L1210) [nM] | ILSmax [1] | OD [2] [mg/kg] | D50 [3] | OD (P388 [4]) [mg/kg] | D50 (P388 [5]) [mg/kg] | ILSmax (P388 [5]) [%] | Δlog K (poly[d(A-T)]) | ILSmax [2] [%] | ILS max [1] | D50 [6] [mg/kg]
1 | CNC(=O)c1cccc2c(Nc3ccc(NS(C)(=O)=O)cc3NC)c3ccc(Cl)cc3nc12 | 1900 | 110 | inactive | 30 | ILS of 50% could not be reached | 45 | 30 | 61 | 6.79 |  |  | 
2 | CNc1cc(NS(C)(=O)=O)ccc1Nc1c2ccccc2nc2cc(C)ccc12 | 59 | 19 |  | 8.9 | ILS of 50% could not be reached | 8.9 | 3.5 | 88 | 6.71 | 41 |  | 
3 | CNC(=O)c1cccc2c(Nc3ccc(NS(C)(=O)=O)cc3NC)c3cccc(OC)c3nc12 | > 1000 | 320 |  | 65 | ILS of 50% could not be reached | 65 | 30 | 148 | 6.92 | 34 |  | 
4 | CNc1cc(NS(C)(=O)=O)ccc1Nc1c2ccccc2nc2ccc(C)cc12 | 1700 | 550 |  | 100 | ILS of 50% could not be reached | 100 | 55 | 8 | 5.89 | 200 |  | 
5 | COc1cc(NS(C)(=O)=O)ccc1Nc1c2ccccc2nc2ccccc12 [AMSACRINE] |  |  |  |  | ILS of 50% could not be reached |  |  |  |  |  |  | 
6 | CNc1cc(NS(C)(=O)=O)ccc1Nc1c2ccccc2nc2cc(I)ccc12 | 79 | 29 |  | 30 | ILS of 50% could not be reached | 45 | 10 | 70 | 6.42 |  | inactive | 
7 | CNc1cc(NS(C)(=O)=O)ccc1Nc1c2ccccc2nc2cc([N+](=O)[O-])ccc12 | 140 | 110 | inactive | 8.9 | ILS of 50% could not be reached | 5.9 | 3 | 70 | 6.72 |  |  | 
8 | CNc1cc(NS(C)(=O)=O)ccc1Nc1c2ccc(Br)cc2nc2c(C)cccc12 | 49 | 21 |  | 13.3 | ILS of 50% could not be reached | 13.3 | 7 | 122 | 7.27 | 34 |  | 
9 | CNc1cc(NS(C)(=O)=O)ccc1Nc1c2ccccc2nc2c(C(N)=O)cccc12 | 2800 | 560 | inactive | 30 | ILS of 50% could not be reached | 45 | 25 | 109 | 6.28 |  |  | 
10 | CNc1cc(NS(C)(=O)=O)ccc1Nc1c2ccccc2nc2cc(Br)ccc12 | 140 | 38 |  | 20 | ILS of 50% could not be reached | 66 | 5 | 136 | 6.99 | 49 |  | 
11 | CNC(=O)c1cccc2c(Nc3ccc(NS(C)(=O)=O)cc3NC)c3ccccc3nc12 | 1800 | 56 |  | 45 |  | 65 | 30 | 82 |  | 91 |  | 6.8
12 | CNc1cc(NS(C)(=O)=O)ccc1Nc1c2ccc(F)cc2nc2c(C)cccc12 | 150 | 150 |  | 45 |  | 45 | 6 | 152 |  | 143 |  | 25
